How the values were obtained:
Type in all cases: functional
Mythimna separata [1] = assay: In vivo insecticidal activity against pre-third-instar larval stage of Mythimna separata (Oriental armyworm) in corn leaves assessed as corrected mortality rate at 1 mg/ml treated for 3 secs before larval infestation measured after 36 days by leaf-dipping method; settings: 864 h
How it was run: (§1)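 Leaf-dip assay: fresh corn leaves dipped 3 s in 1 mg/mL compound in acetone, then air-dried; acetone-only leaves served as control. Groups of 10 pre-third-instar larvae per dish fed treated leaves, replaced when consumed. After 48 h all dishes switched to untreated fresh leaves until adult emergence. Held at 25 ± 2 °C, RH 65–80%, 12 h/12 h light/dark. Corrected mortality scored.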

Mythimna separata [2] = assay: In vivo insecticidal activity against pre-third-instar larval stage of Mythimna separata (Oriental armyworm) in corn leaves assessed as corrected mortality rate at 1 mg/ml treated for 3 secs before larval infestation measured after 24 days by leaf-dipping method; settings: 576 h; how it was run: as §1
Mythimna separata [3] = assay: In vivo insecticidal activity against pre-third-instar larval stage of Mythimna separata (Oriental armyworm) in corn leaves assessed as corrected mortality rate at 1 mg/ml treated for 3 secs before larval infestation measured after 12 days by leaf-dipping method; settings: 288 h; how it was run: as §1

Which mortality at 1000 µg/mL (Mythimna separata [1]) does the source give for `COc1cc([C@@H]2c3cc4c(cc3C[C@H]3COC(=O)[C@@H]32)OCO4)cc(OC)c1OC(=O)c1ccccc1Cl` here?
The mortality at 1000 µg/mL was 37%.

And the mortality at 1000 µg/mL (Mythimna separata [2])?
The mortality at 1000 µg/mL was 25%.

And the mortality at 1000 µg/mL (Mythimna separata [3])?
The mortality at 1000 µg/mL was 17.8%.

Which results are given for `COc1cc([C@@H]2c3cc4c(cc3C[C@H]3COC(=O)[C@@H]32)OCO4)cc(OC)c1OC(=O)Cc1cccc2ccccc12`?
mortality at 1000 µg/mL (Mythimna separata [1]): 37%; mortality at 1000 µg/mL (Mythimna separata [2]): 17.8%; mortality at 1000 µg/mL (Mythimna separata [3]): 7.1%

How did the mortality at 1000 µg/mL (Mythimna separata [1]) turn out when `COc1cc([C@@H]2c3cc4c(cc3C[C@H]3COC(=O)[C@@H]32)OCO4)cc(OC)c1OC(=O)c1cccc([N+](=O)[O-])c1` was run?
The mortality at 1000 µg/mL was 51.8%.

What about the mortality at 1000 µg/mL (Mythimna separata [2]) of the same molecule?
Its mortality at 1000 µg/mL is 14.2%.

What about the mortality at 1000 µg/mL (Mythimna separata [3]) of the same molecule?
The mortality at 1000 µg/mL was 3.5%.

With `COc1cc([C@@H]2c3cc4c(cc3C[C@H]3COC(=O)[C@@H]32)OCO4)cc(OC)c1OC(=O)c1ccc([N+](=O)[O-])cc1` as the molecule, how does the mortality at 1000 µg/mL (Mythimna separata [1]) read?
The mortality at 1000 µg/mL was 40.7%.

What about the mortality at 1000 µg/mL (Mythimna separata [2]) of the same molecule?
The mortality at 1000 µg/mL was 17.8%.

What about the mortality at 1000 µg/mL (Mythimna separata [3]) of the same molecule?
Its mortality at 1000 µg/mL is 7.1%.

`COc1cc([C@@H]2c3cc4c(cc3C[C@H]3COC(=O)[C@@H]32)OCO4)cc(OC)c1OC(=O)c1cc([N+](=O)[O-])cc([N+](=O)[O-])c1` was tested. Which mortality at 1000 µg/mL (Mythimna separata [1]) did it give?
The mortality at 1000 µg/mL was 22.2%.

And the mortality at 1000 µg/mL (Mythimna separata [2])?
Its mortality at 1000 µg/mL is 25%.

What about the mortality at 1000 µg/mL (Mythimna separata [3]) of the same molecule?
Its mortality at 1000 µg/mL is 14.2%.

What does the source list for `COc1cc([C@@H]2c3cc4c(cc3C[C@H]3COC(=O)[C@@H]32)OCO4)cc(OC)c1OC(=O)/C=C/c1ccccc1`?
mortality at 1000 µg/mL (Mythimna separata [1]): 48.1%; mortality at 1000 µg/mL (Mythimna separata [2]): 17.8%; mortality at 1000 µg/mL (Mythimna separata [3]): 10.7%

What does the source list for `COc1cc([C@@H]2c3cc4c(cc3C[C@H]3COC(=O)[C@@H]32)OCO4)cc(OC)c1OC(=O)c1cccnc1`?
mortality at 1000 µg/mL (Mythimna separata [1]): 62.9%; mortality at 1000 µg/mL (Mythimna separata [2]): 10.7%; mortality at 1000 µg/mL (Mythimna separata [3]): 3.5%

For `COc1cc([C@@H]2c3cc4c(cc3C[C@H]3COC(=O)[C@@H]32)OCO4)cc(OC)c1OC(=O)CCCc1c[nH]c2ccccc12`, which mortality at 1000 µg/mL (Mythimna separata [1]) is on record?
The mortality at 1000 µg/mL was 40.7%.

What about the mortality at 1000 µg/mL (Mythimna separata [2]) of the same molecule?
The mortality at 1000 µg/mL was 14.2%.

What about the mortality at 1000 µg/mL (Mythimna separata [3]) of the same molecule?
The mortality at 1000 µg/mL was 10.7%.

Which results are given for `COc1cc([C@@H]2c3cc4c(cc3C[C@H]3COC(=O)[C@@H]32)OCO4)cc(OC)c1OC(=O)c1ccncc1`?
mortality at 1000 µg/mL (Mythimna separata [1]): 59.2%; mortality at 1000 µg/mL (Mythimna separata [2]): 21.4%; mortality at 1000 µg/mL (Mythimna separata [3]): 14.2%

How did the mortality at 1000 µg/mL (Mythimna separata [1]) turn out when `COc1ccc(C(=O)Oc2c(OC)cc([C@@H]3c4cc5c(cc4C[C@H]4COC(=O)[C@@H]43)OCO5)cc2OC)cc1` was run?
Its mortality at 1000 µg/mL is 25.9%.

What about the mortality at 1000 µg/mL (Mythimna separata [2]) of the same molecule?
The mortality at 1000 µg/mL was 21.4%.

What about the mortality at 1000 µg/mL (Mythimna separata [3]) of the same molecule?
Its mortality at 1000 µg/mL is 3.5%.

With `COc1cc([C@@H]2c3cc4c(cc3C[C@H]3COC(=O)[C@@H]32)OCO4)cc(OC)c1OC(=O)c1ccc(Cl)cc1` as the molecule, how does the mortality at 1000 µg/mL (Mythimna separata [1]) read?
The mortality at 1000 µg/mL was 29.6%.

What about the mortality at 1000 µg/mL (Mythimna separata [2]) of the same molecule?
Its mortality at 1000 µg/mL is 14.2%.

And the mortality at 1000 µg/mL (Mythimna separata [3])?
Its mortality at 1000 µg/mL is 0%.

Which results are given for `COc1cc([C@@H]2c3cc4c(cc3C[C@H]3COC(=O)[C@@H]32)OCO4)cc(OC)c1OC(=O)Cc1ccccc1`?
mortality at 1000 µg/mL (Mythimna separata [1]): 29.6%; mortality at 1000 µg/mL (Mythimna separata [2]): 25%; mortality at 1000 µg/mL (Mythimna separata [3]): 10.7%

Which mortality at 1000 µg/mL (Mythimna separata [1]) does the source give for `COc1cc([C@@H]2c3cc4c(cc3C[C@H]3COC(=O)[C@@H]32)OCO4)cc(OC)c1OC(=O)c1ccccc1` here?
Its mortality at 1000 µg/mL is 48.1%.

And the mortality at 1000 µg/mL (Mythimna separata [2])?
Its mortality at 1000 µg/mL is 42.8%.

And the mortality at 1000 µg/mL (Mythimna separata [3])?
Its mortality at 1000 µg/mL is 28.5%.

`COc1cc([C@@H]2c3cc4c(cc3C[C@H]3COC(=O)[C@@H]32)OCO4)cc(OC)c1OC(=O)c1ccc(C)cc1` was tested. Which mortality at 1000 µg/mL (Mythimna separata [1]) did it give?
Its mortality at 1000 µg/mL is 33.3%.

What about the mortality at 1000 µg/mL (Mythimna separata [2]) of the same molecule?
The mortality at 1000 µg/mL was 17.8%.

And the mortality at 1000 µg/mL (Mythimna separata [3])?
Its mortality at 1000 µg/mL is 7.1%.

For `COc1cc([C@@H]2c3cc4c(cc3C[C@H]3COC(=O)[C@@H]32)OCO4)cc(OC)c1OC(=O)c1cccc(C)c1`, which mortality at 1000 µg/mL (Mythimna separata [1]) is on record?
Its mortality at 1000 µg/mL is 40.7%.

And the mortality at 1000 µg/mL (Mythimna separata [2])?
Its mortality at 1000 µg/mL is 25%.

And the mortality at 1000 µg/mL (Mythimna separata [3])?
The mortality at 1000 µg/mL was 17.8%.

What does the source list for `CC(=O)O[C@@H]1C[C@H](O)[C@@]23CO[C@@H](O)[C@]1(C)[C@@H]2C[C@@H](O)[C@]1(C)[C@@H]3C(=O)[C@H](OC(C)=O)[C@@]2(C)[C@H](c3ccoc3)C[C@H]3O[C@]321` [TOOSENDANIN]?
mortality at 1000 µg/mL (Mythimna separata [1]): 40.7%; mortality at 1000 µg/mL (Mythimna separata [2]): 35.7%; mortality at 1000 µg/mL (Mythimna separata [3]): 21.4%

From ChEMBL document CHEMBL3046209, “Semisynthesis and quantitative structure-activity relationship (QSAR) study of novel aromatic esters of 4'-demethyl-4-deoxypodophyllotoxin as insecticidal agents” (2009)
